# Laboratory results reported in ChEMBL document CHEMBL3351648, “Synthesis and pharmacological evaluation of 6-aminonicotinic acid analogues as novel GABA(A) receptor agonists” (Eur J Med Chem, 2014).
# Active and inactive are the calls of the source. The calls are words filed in the database; no cut-off is given here.
# Experiments:
# [1] = molecular target: GABA-A receptor; anion channel; assay: Displacement of [3H]muscimol from GABAA receptor in SPRD rat brain synaptic membranes by scintillation counting method; type: cell membranes
# Procedure, shortened: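 Rat synaptic membranes were thawed, homogenized in ice-cold 50 mM Tris-HCl pH 7.4, and spun at 48,000g for 10 min at 4 °C, with the wash repeated four times. Incubation was with 5 nM [3H]muscimol (final) and varying test concentrations for 60 min at 0 °C, then GF/C filtration and scintillation counting.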
# [2] = molecular target: T1, GABA-A receptor; alpha-1/beta-2/gamma-2 (Homo sapiens, UniProt P14867+P18507+P47870); assay: (§1) Agonist activity at human GABAAalpha1beta2gamma2S receptor expressed in tsA-201cells by FLIPR membrane potential blue assay
# T1 sequence (P14867 whole entry): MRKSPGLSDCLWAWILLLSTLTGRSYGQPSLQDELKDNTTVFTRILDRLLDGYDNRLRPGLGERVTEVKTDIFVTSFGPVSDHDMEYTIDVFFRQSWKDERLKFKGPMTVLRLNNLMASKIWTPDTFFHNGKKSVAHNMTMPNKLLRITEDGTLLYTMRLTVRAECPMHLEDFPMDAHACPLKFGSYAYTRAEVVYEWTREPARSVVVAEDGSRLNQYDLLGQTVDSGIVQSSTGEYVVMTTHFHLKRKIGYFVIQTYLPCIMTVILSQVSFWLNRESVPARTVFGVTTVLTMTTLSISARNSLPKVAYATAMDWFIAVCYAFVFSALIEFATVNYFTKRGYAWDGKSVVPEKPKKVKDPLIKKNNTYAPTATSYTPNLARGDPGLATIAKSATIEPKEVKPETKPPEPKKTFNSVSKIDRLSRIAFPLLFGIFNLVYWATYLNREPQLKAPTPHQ
# T1 sequence (P47870 whole entry): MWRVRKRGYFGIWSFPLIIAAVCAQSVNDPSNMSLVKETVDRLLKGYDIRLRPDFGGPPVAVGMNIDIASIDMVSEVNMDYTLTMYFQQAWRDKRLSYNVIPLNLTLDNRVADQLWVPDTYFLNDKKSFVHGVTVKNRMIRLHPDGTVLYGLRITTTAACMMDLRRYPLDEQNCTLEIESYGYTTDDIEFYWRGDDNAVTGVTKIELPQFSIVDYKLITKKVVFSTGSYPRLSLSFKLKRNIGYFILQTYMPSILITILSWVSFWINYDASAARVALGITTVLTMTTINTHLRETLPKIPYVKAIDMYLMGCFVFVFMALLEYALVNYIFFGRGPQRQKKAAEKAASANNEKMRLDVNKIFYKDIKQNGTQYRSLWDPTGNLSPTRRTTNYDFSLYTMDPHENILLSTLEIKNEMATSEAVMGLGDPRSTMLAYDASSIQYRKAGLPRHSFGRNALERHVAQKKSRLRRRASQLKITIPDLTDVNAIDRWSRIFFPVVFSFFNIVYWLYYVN
# T1 sequence (P18507 whole entry): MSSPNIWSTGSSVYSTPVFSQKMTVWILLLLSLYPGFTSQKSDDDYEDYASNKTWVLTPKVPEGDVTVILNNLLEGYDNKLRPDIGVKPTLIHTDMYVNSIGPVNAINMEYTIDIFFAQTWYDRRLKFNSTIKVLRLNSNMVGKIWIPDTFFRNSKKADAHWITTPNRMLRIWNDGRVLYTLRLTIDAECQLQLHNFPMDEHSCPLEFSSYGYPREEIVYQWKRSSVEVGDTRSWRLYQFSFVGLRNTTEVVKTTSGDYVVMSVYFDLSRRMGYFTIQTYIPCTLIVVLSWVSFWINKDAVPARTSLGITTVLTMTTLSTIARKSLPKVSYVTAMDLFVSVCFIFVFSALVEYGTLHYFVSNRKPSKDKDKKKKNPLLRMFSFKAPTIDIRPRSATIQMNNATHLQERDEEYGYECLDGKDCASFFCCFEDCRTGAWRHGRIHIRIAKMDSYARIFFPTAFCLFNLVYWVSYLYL
# Procedure, shortened: (§2)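 tsA201 cells (8×10^5 per 6 cm dish) were transfected with α1, α2, α3 or α5 plus β2 and γ2S cDNAs (1:1:3), or with ρ1 alone. Next day cells were replated into poly-D-lysine 96-well plates. After 16–24 h they were washed with Krebs buffer pH 7.4, given membrane-potential dye, held 30 min at 37 °C, and read at 560 nm emission. Concentration-response curves used ΔFU before versus after agonist; duplicates were run ≥3 times.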
# [3] = molecular target: T2, GABA-A receptor; alpha-1/beta-2/gamma-2 (Homo sapiens, UniProt P14867+P47870+P18507); assay: as §1; conditions: tsa-201; procedure, shortened: as §2
# T2 sequence (P14867 whole entry): T1 sequence (P14867 whole entry)
# T2 sequence (P47870 whole entry): T1 sequence (P47870 whole entry)
# T2 sequence (P18507 whole entry): T1 sequence (P18507 whole entry)
# [4] = molecular target: T3, Gamma-aminobutyric acid receptor subunit rho-1 (Homo sapiens, UniProt P24046); assay: Agonist activity at human GABAA rho1 expressed in tsA-201cells by FLIPR membrane potential blue assay; procedure, shortened: as §2
# T3 sequence (P24046 whole entry): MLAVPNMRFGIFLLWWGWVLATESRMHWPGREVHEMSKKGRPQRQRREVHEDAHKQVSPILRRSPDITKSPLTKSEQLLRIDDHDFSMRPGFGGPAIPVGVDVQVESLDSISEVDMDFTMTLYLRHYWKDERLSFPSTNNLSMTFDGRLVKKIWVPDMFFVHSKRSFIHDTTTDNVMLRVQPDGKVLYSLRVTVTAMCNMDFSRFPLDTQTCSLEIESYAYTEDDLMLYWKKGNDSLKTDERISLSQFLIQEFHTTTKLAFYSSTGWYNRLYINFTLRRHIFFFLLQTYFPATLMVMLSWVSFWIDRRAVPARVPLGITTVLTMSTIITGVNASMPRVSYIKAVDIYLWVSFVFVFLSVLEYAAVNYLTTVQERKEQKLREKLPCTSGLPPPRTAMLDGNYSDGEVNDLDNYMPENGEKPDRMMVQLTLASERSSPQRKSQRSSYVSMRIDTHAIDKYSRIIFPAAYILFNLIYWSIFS
# [5] = molecular target: T3, Gamma-aminobutyric acid receptor subunit rho-1; assay: Agonist activity at human GABAA rho1 expressed in tsA-201cells at 1 mM by FLIPR membrane potential blue assay; type: cell-based
# Procedure, shortened: (§3)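 Transfected tsA201 cells (α1β2γ2S or ρ1) were loaded with membrane-potential dye in Krebs buffer pH 7.4 for 30 min at 37 °C. Compound was applied at a single 1 mM concentration. Response was read as fluorescence change at 560 nm emission before versus after addition, in duplicate on ≥3 occasions.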
# [6] = molecular target: GABA A receptor alpha-2/beta-2/gamma-2 (Homo sapiens) (UniProt P47870+P18507+P47869); assay: Agonist activity at human GABAAalpha2beta2gamma2S receptor expressed in tsA-201cells by FLIPR membrane potential blue assay relative to GABA
# [7] = molecular target: GABA A receptor alpha-3/beta-2/gamma-2 (Homo sapiens) (UniProt P47870+P18507+P34903); assay: Agonist activity at human GABAAalpha3beta2gamma2S receptor expressed in tsA-201cells by FLIPR membrane potential blue assay relative to GABA
# [8] = Agonist activity at human GABAAalpha5beta2gamma2S receptor expressed in tsA-201cells by FLIPR membrane potential blue assay; type: cell membranes
# tsA-201 = assay: Agonist activity at human GABAAalpha5beta2gamma2S receptor expressed in tsA-201cells by FLIPR membrane potential blue assay relative to GABA
# [9] = molecular target: T3, Gamma-aminobutyric acid receptor subunit rho-1; assay: Agonist activity at human GABAA rho1 expressed in tsA-201cells by FLIPR membrane potential blue assay relative to GABA
# [10] = molecular target: GABA-A receptor; alpha-1/beta-2/gamma-2 (Homo sapiens) (UniProt P14867+P47870+P18507); assay: Agonist activity at human GABAAalpha1beta2gamma2S receptor expressed in tsA-201cells at 1 mM by FLIPR membrane potential blue assay; type: cell-based; procedure, shortened: as §3
# [11] = molecular target: T4, GABA A receptor alpha-2/beta-2/gamma-2 (Homo sapiens, UniProt P18507+P47869+P47870); assay: Agonist activity at human GABAAalpha2beta2gamma2S receptor expressed in tsA-201cells by FLIPR membrane potential blue assay; procedure, shortened: as §2
# T4 sequence (P47870 whole entry): T1 sequence (P47870 whole entry)
# T4 sequence (P18507 whole entry): T1 sequence (P18507 whole entry)
# T4 sequence (P47869 whole entry): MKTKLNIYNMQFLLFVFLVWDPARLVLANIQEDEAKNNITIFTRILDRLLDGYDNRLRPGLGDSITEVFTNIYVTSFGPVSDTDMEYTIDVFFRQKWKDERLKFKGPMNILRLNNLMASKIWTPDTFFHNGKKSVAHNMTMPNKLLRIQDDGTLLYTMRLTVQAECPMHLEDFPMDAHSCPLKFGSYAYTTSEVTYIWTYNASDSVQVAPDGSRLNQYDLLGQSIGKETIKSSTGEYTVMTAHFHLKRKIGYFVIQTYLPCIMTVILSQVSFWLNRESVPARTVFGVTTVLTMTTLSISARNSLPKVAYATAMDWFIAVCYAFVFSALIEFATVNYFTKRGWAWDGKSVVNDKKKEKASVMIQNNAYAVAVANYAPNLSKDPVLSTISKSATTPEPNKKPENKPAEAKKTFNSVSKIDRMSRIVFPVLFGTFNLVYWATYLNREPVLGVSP
# [12] = molecular target: T5, GABA A receptor alpha-3/beta-2/gamma-2 (Homo sapiens, UniProt P18507+P34903+P47870); assay: Agonist activity at human GABAAalpha3beta2gamma2S receptor expressed in tsA-201cells by FLIPR membrane potential blue assay; procedure, shortened: as §2
# T5 sequence (P47870 whole entry): T1 sequence (P47870 whole entry)
# T5 sequence (P18507 whole entry): T1 sequence (P18507 whole entry)
# T5 sequence (P34903 whole entry): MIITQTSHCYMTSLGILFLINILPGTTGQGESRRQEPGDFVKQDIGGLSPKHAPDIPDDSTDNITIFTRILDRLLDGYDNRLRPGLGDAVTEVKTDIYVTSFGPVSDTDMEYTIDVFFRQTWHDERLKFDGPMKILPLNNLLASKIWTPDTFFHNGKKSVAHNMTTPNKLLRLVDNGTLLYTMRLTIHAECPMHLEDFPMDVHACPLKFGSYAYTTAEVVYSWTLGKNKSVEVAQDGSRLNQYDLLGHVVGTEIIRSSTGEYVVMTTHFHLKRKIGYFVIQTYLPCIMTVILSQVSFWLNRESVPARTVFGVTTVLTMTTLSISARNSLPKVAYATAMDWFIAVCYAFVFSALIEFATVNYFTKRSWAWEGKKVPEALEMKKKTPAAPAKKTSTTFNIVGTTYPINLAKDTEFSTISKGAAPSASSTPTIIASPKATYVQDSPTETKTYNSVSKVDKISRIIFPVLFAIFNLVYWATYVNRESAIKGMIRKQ
# [13] = Dissociation constant, pKa of the compound by diode array detector method; type: physicochemical
# Procedure, shortened: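 pKa was determined by titration in methanol cosolvent at 23–48%, with three titrations per compound. An in-line diode-array detector recorded UV-Vis spectra, and the titration was mapped against the spectra of the protonated and unprotonated species.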
smiles,measurement,setting,value
Nc1cccc(C(=O)O)n1,Ki,[1],> 100 µM
Nc1cccc(CC(=O)O)n1,Ki,[1],> 100 µM
NCc1cc(=O)[nH]o1 [MUSCIMOL],Ki,[1],0.006 µM
Cc1cc(C(=O)O)cnc1N,Ki,[1],> 100 µM
CCc1nc(N)ccc1C(=O)O,Ki,[1],2.1 µM
same,EC50,[2]; read-out: EC50,> 1000 µM
same,pEC50,[3],< 3
same,EC50,[4]; read-out: EC50,> 1000 µM
same,pEC50,[4]; tsa-201,< 3
Nc1cc(-c2ccccc2)c(C(=O)O)cn1,Ki,[1],> 100 µM
CNc1ccc(C(=O)O)cn1,Ki,[1],> 100 µM
Cc1cc(N)ncc1C(=O)O,Ki,[1],3.6 µM
same,EC50,[2]; read-out: EC50,> 1000 µM
same,pEC50,[3],< 3
same,EC50,[4]; tsa-201,Active
same,Activity,[5],Active
Nc1ccc(CC(=O)O)cn1,Ki,[1],90 µM
CCc1cc(C(=O)O)cnc1N,Ki,[1],> 100 µM
NCc1cc(O)no1 [MUSCIMOL],Rmax,[6],99%
same,Rmax,[7],97%
same,EC50,[8],0.054 µM
same,pEC50,[8],7.27
same,Rmax,tsA-201,114%
same,Rmax,[9],98%
O=C(O)C1CCNCC1 [ISONIPECOTIC ACID],Ki,[1],0.51 µM
same,EC50,[3],Active
same,Rmax,[10],66%
same,EC50,[4]; tsa-201,Active
same,Activity,[5],Active
same,EC50,[11],24 µM
same,Rmax,[6],85%
same,EC50,[12],17 µM
same,Rmax,[7],85%
same,EC50,[8],2.8 µM
same,pEC50,[8],5.54
same,Rmax,tsA-201,115%
same,Rmax,[9],inactive
Nc1ccc(C(=O)O)cn1,Ki,[1],4.4 µM
same,pKi,[1],5.39
same,EC50,[2]; read-out: EC50,> 300 µM
same,EC50,[2]; read-out: pEC50 (converted),> 316 µM
same,EC50,[4]; tsa-201,Active
same,pKa,[13],6.2
Nc1ncc(C(=O)O)cn1,Ki,[1],> 100 µM
same,pKa,[13],1.9
Nc1ccc(C(=O)O)c(-c2ccccc2)n1,Ki,[1],> 100 µM
O=C(O)C1CN=CNC1 (stereo unspecified),Ki,[1],5.3 µM
same,pKi,[1],5.29
same,EC50,[3],Active
same,Rmax,[10],25%
same,pKa,[13],12.2
